In ChEMBL document CHEMBL1145729, “MMPs inhibitors: new succinylhydroxamates with selective inhibition of MMP-2 over MMP-3” (Bioorg Med Chem Lett, 2003):
Where “and” joins values, the source holds several entries; their conditions need not be identical. Equal values may be shown once.

Columns and labels:
[1] = target: T1, Stromelysin-1 (Homo sapiens, UniProt P08254); experiment: Inhibition of human matrix metalloprotease-3
How it was run: (§1)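 Fluorogenic peptide cleavage assay with substrate Mca-Pro-Leu-Gly-Leu-Dpa-Ala-Arg-NH2. The enzyme was truncated recombinant MMP-3 lacking the PEX and pro domains, used instead of activated pro-MMP-3 because activation of the proenzyme was not reproducible.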

[2] = target: T2, 72 kDa type IV collagenase (Homo sapiens, UniProt P08253); experiment: Inhibition of human matrix metalloprotease-2
T2 sequence (P08253 whole entry): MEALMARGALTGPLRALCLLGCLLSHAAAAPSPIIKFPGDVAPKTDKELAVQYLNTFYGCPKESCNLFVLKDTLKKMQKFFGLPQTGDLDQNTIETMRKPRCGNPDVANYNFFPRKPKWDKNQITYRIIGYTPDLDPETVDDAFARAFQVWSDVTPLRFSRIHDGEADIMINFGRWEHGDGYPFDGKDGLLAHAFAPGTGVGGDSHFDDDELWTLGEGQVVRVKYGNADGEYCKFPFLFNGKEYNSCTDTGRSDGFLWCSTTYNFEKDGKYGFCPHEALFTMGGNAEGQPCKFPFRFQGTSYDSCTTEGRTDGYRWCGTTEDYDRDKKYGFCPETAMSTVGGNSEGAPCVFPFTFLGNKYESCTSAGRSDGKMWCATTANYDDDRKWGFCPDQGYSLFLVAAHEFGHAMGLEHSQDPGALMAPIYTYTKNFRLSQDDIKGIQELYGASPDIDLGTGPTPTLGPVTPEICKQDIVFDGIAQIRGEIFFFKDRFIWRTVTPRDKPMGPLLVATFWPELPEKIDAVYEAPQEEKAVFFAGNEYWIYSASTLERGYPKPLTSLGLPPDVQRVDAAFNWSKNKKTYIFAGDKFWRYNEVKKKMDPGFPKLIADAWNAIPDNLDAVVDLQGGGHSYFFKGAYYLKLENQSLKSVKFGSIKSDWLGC

[3] = target: T1, Stromelysin-1; experiment: Inhibition of human matrix metalloprotease-3 (inactive); how it was run: as §1
[4] = target: T2, 72 kDa type IV collagenase; experiment: Inhibition of human matrix metalloprotease-2 (inactive)
How it was run: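 Fluorogenic peptide cleavage assay with substrate Mca-Pro-Leu-Gly-Leu-Dpa-Ala-Arg-NH2. The enzyme was recombinant pro-MMP-2 activated with APMA.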

[5] = target: Matrix metalloproteinase (2 and 3) (Homo sapiens) (UniProt P08254+P08253); experiment: Selectivity ratio for Matrix metalloprotease-2 over Matrix metalloprotease-3 (IC50); type: protein assay
Chain of Matrix metalloproteinase (2 and 3) (Homo sapiens) (P08253 whole entry, looked up): as the sequence (P08253 whole entry) above
Chain of Matrix metalloproteinase (2 and 3) (Homo sapiens) (P08254 whole entry, looked up): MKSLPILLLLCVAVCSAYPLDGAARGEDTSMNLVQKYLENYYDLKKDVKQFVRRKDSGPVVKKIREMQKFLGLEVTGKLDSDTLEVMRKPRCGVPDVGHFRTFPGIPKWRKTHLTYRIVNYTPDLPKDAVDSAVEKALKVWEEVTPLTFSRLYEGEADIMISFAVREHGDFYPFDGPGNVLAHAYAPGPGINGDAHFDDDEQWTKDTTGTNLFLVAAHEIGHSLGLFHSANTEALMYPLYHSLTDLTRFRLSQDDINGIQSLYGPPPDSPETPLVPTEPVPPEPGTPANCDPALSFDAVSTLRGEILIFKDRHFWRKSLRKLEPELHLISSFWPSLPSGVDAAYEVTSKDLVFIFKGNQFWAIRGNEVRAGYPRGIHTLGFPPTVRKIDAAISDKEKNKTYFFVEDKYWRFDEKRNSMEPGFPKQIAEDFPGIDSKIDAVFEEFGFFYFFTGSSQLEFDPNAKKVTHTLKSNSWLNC

T1 sequence (P08254 whole entry, the tested form may be a part): as the sequence (P08254 whole entry, looked up) above

IC50 [1]	IC50 [2]	IC50 [3]	IC50 [4]	Selectivity [5]	Structure (SMILES)
910 nM	19.6 nM				CNC(=O)[C@H](Cc1c[nH]c2ccccc12)NC(=O)/C(=C/C(C)C)CC(=O)NO [listing 1 of 3 here]
		Not Active	Not Active		CNC(=O)[C@H](Cc1c[nH]c2ccccc12)NC(=O)/C(=C/C(C)C)CC(=O)OC
179 nM	1.3 nM				CNC(=O)[C@H](Cc1c[nH]c2ccccc12)NC(=O)/C(=C/C(C)C)CC(=O)NO [listing 2 of 3 here]
2340 nM	5.97 nM			392	CCOC(=O)[C@H](Cc1c[nH]c2ccccc12)NC(=O)/C(=C/C(C)C)CC(=O)NO
0.191 nM					CNC(=O)[C@H](Cc1c[nH]c2ccccc12)NC(=O)[C@@H](CC(=O)NO)CC(C)C [ILOMASTAT]
665 nM	5.73 nM			116	CNC(=O)C(Cc1c(CCN(C)C)[nH]c2ccccc12)NC(=O)/C(=C/C(C)C)CC(=O)NO (centres undefined)
				138 and 46	CNC(=O)[C@H](Cc1c[nH]c2ccccc12)NC(=O)/C(=C/C(C)C)CC(=O)NO [listing 3 of 3 here]
